Source: PubChem BioAssay (several laboratories)
The list is not random: actives were taken first. Their share in the collection is about 2.3%.
Pemphigus Ab inh – blocks pemphigus antibody binding to human desmoglein-3; P32926; DSG3-coupled beads, scFv-anti-DSG3-GFP binding, flow cytometry; stronger effect = lower value; binding (percent of control), % at 10 µM; hit rate 0.48% among 310,000; AID 588358;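 active = binding more than 3 SD below its plate's average and above zero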
MCL1 BIM primary – disrupts human MCL1 binding to BIM-BH3 peptide | Q07820 | GST-MCL1 / FITC-Bim-BH3 fluorescence polarization | inhibition, % at 10.9 µM | hit rate 0.68% among 320,000 | AID 2057;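 active = inhibition above the mean inhibition of all tested compounds plus 3 SD, set per campaign, cut at about 40% in these data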;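 note: higher means more loss of mP so more displacement of Bim peptide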
Mcl-1 Bim block – inhibitors of Bim-Mcl-1 interaction, human; inhibition, % at 10 µM; hit rate 0.1% among 190,000; Q07820; Bead-based flow cytometry, Bim peptide-Mcl-1 binding; in the data active = inhibition above about 40%
Mcl1-Noxa inh – Mcl-1/Noxa interaction inhibition; TR-FRET Mcl-1/Noxa peptide binding, 2 h; inhibition, % at 21.7 µM; hit rate 1.5% among 220,000;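 active = compounds that cut the protein-peptide binding signal by more than 50% relative to plate controls in a single-dose test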;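 note: His-tagged Mcl-1 with rhodamine Noxa BH3 peptide and terbium anti-His antibody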
Mcl1-Bid inh – Mcl-1/Bid interaction inhibition. Q07820. hit rate 0.97% among 220,000. inhibition, % at 21.7 µM. TR-FRET Mcl-1/Bid-Dy647 peptide binding, 1536-well;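 active = compounds that cut the binding signal by more than half at the single screening dose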;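 note: His-tagged Mcl-1 with europium anti-His antibody binding Bid BH3 peptide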
T cell HTS – modulates CD8 T cell binding to vesicles; hit rate 0.068% among 330,000; 2C CD8+ T cell-vesicle binding, flow cytometry; stronger effect = lower value; AID 2052; response (vesicle binding), % at 7 µM;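 active = response, share of CD8 T cells binding vesicles, and their 90th percentile fluorescence all below set limits, cut at about 80% in these data, passing the limit was not always enough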;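 note: values below 100% mean blocked vesicle binding to the CD8+ T cells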
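Read-out – percent CD8+ FL2 mean versus row control · System – murine 2C transgenic CD8+ T lymphocytes · Times – 1.5 h cell–vesicle binding at 37 °C, then 20 min icy labelling · Control set – naked vesicles low, QL9 vesicles with vehicle high · Detection – cytometric PE anti-B7-1 and Alexa647 anti-CD8 signals after 1% paraformaldehyde fixation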
BCLXL inh confirm – Bcl-xL (human) inhibition, MCL1 counter-screen confirmation; shares compounds with MCL1 BIM primary; GST-Bcl-xL / FITC-Bim BH3 peptide FP binding; inhibition, % at 10.9 µM; hit rate 54% among 1,700; AID 2166;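 active = inhibition above a cutoff equal to the mean inhibition of all tested compounds plus 3 SD, cut at about 30% in these data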
MCL1 BIM confirm – MCL1-BIM-BH3 interaction inhibition, confirmation. hit rate 61% among 1,700. GST-MCL1 / FITC-Bim-BH3 fluorescence polarization. inhibition, % at 10.9 µM. AID 2168. shares compounds with MCL1 BIM primary;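 active = inhibition above the average of all tested compounds plus 3 SD, cut at about 40% in these data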
Hits are given with their value; . = inactive; / = no result shown; + = active, no number.

SMILES	Pemphigus Ab inh	MCL1 BIM primary	Mcl-1 Bim block	Mcl1-Noxa inh	Mcl1-Bid inh	T cell HTS	BCLXL inh confirm	MCL1 BIM confirm
COc1cc(O)c(C(C)=O)c(OC)c1	.	/	/	/	/	/	/	/
CCOc1ccc(C(=O)CCC(=O)N2CCN(c3ncccn3)CC2)cc1	.	.	/	/	/	.	/	/
COc1ccc(NC(C)=O)cc1S(=O)(=O)N1CCn2cccc2C1C (stereo not given)	.	.	/	/	/	.	/	/
COc1ccc(C(=O)Nc2ccccc2C(=O)NCCN2CCOCC2)cc1OC	.	.	/	/	/	.	/	/
Nc1ncc(-c2ccccc2)c(-c2ccc(O)cc2O)n1	.	50.7	/	/	/	.	.	.
C=CC(=O)NCC1OCCc2ccccc21 (stereo not given)	.	.	.	.	.	.	/	/
CN=c1scc(C)n1/N=C/c1ccc(O)c(O)c1O	.	58.1	.	91.3	.	.	78.7	121.0
CCN(CC)Cc1ccccc1Sc1ccccc1	.	.	.	.	.	.	/	/
CNC(=O)c1c(N)sc2c1CCCCC2	/	71.6	.	.	.	.	43.8	51.9
COc1ccc(S(=O)(=O)C(C#N)c2nc3ccccc3nc2N2CCCCC2)cc1 (stereo not given)	.	79	.	.	.	.	.	.
CCCn1c(/N=C/c2ccccc2O)nc2ccccc21	.	.	.	.	.	.	/	/
Cc1nc2nc(-c3cccs3)cn2nc1C	/	113	.	62	.	.	100	127
Cc1cccc(OCCCC(=O)Nc2ccc(Br)cc2)c1	.	.	.	.	.	.	/	/
Cc1cccn2c(=O)c3cc(C#N)c(=NC(=O)c4ccncc4)n(CCCOC(C)C)c3nc12	.	87	.	.	.	.	43	48
O=C1CC(c2ccc(O)c(O)c2)Oc2c1ccc(O)c2O (stereo not given)	.	70.3	/	106.2	.	.	.	77.7
O=C(c1ccco1)[C@@H]1[C@@H]2C(=O)N(c3ccccc3)C(=O)[C@@H]2C2c3ccccc3C=CN21 (stereo not given in full)	.	79.3	/	/	/	.	59.5	77.2
O=C(Nc1nnc(C2CC2)s1)c1cncc(Br)c1	.	/	/	/	/	.	/	/
Cc1ccc(S(=O)(=O)NC2=C(N3CCN(c4ccccc4F)CC3)C(=O)c3ccccc3C2=O)cc1	.	.	.	/	.	.	/	/
Cc1ccc(CNC(=O)CC(C)S(=O)(=O)c2ccc3c(c2)NC(=O)CS3)o1 (stereo not given)	.	85.6	/	/	/	.	.	.
COc1ccc(Cl)cc1NC(=O)N1CCC(C)CC1	.	.	.	.	.	.	/	/
Cc1cccn2c(=O)c3cc(C#N)c(=NC(=O)c4cccs4)n(CCCOC(C)C)c3nc12	/	74	/	.	.	.	.	.
Cc1cc2ccccc2n1CCNC(=O)COc1ccccc1	65	63	.	.	.	.	.	.
O=[N+]([O-])c1cccc(/C=N/n2c(-c3cccnc3)n[nH]c2=S)c1	.	.	.	.	.	.	/	/
CN1CCc2cccc3c2C1Cc1ccc(O)c(O)c1-3 (stereo not given)	.	49	/	/	/	.	46	70
CCOC(=O)C1C(c2ccc3c(c2)OCO3)NC(=O)NC1(O)C(F)(F)F (stereo not given)	.	55	.	.	.	.	.	.
CCc1ccc(C(=O)NNC(=O)CN2C(=O)NC(CC)(c3ccccc3)C2=O)cc1 (stereo not given)	.	.	/	/	/	.	/	/
COc1c(Cl)cc(C(=O)NN)cc1Cl	.	.	.	.	.	.	/	/
O=c1nc(/C=C/c2ccc(-c3ccc(F)cc3)o2)cc(C(F)(F)F)[nH]1	/	44	.	.	.	.	40	.
O=C(O)c1ccc(N2C(=O)/C(=C/C=C/c3ccccc3)SC2=S)cc1	.	40	.	.	.	.	.	.
CCn1c(SCC(=O)N/N=C/C=C\c2ccco2)nc2ccccc21	.	48.1	.	.	.	.	.	.
